# Assay results taken from ChEMBL document CHEMBL5058577, “EUbOPEN Chemogenomics Library 2 (Multiplex)” (2022).
# System: U2OS
# Test: Multiplex assay against U2OS
# Assay type: toxicity, cell-based
# Conditions: human
# Summary of the method: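 With compound added, live cells were imaged on a CQ1 microscope at 37°C and 5% CO2; staining with Hoechst33342, BioTracker Green Microtubule Cytoskeleton Dye, MitoTracker Red and Annexin V Alexa Fluor 680 had been done at seeding. The CellPathfinder machine-learning gating scheme split cells into Hoechst high-intensity objects or normal cells, normal cells into healthy, pyknosed or fragmented nuclei, and pyknosed cells into mitotic or apoptotic. The tubulin, mitochondrial-mass and membrane-permeability phenotypes are per cents of healthy-nucleus cells.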
# [1] = 12 h, 1 µM, compound concentration 1 uM, replicate 1
# [2] = 12 h, 1 µM, compound concentration 1 uM, replicate 2
# [3] = 12 h, 10 µM, compound concentration 10 uM, replicate 1
# [4] = 12 h, 10 µM, compound concentration 10 uM, replicate 2
# [5] = 24 h, 1 µM, compound concentration 1 uM, replicate 1
# [6] = 24 h, 1 µM, compound concentration 1 uM, replicate 2
# [7] = 24 h, 10 µM, compound concentration 10 uM, replicate 1
# [8] = 24 h, 10 µM, compound concentration 10 uM, replicate 2
# [9] = 48 h, 1 µM, compound concentration 1 uM, replicate 1
# [10] = 48 h, 1 µM, compound concentration 1 uM, replicate 2
# [11] = 48 h, 10 µM, compound concentration 10 uM, replicate 1
# [12] = 48 h, 10 µM, compound concentration 10 uM, replicate 2
compound,measurement,setting,value
Cc1sc2c(c1C)C(c1ccc(Cl)cc1)=N[C@@H](CC(=O)NCCCCCCCCNC(=O)COc1cccc3c1C(=O)N(C1CCC(=O)NC1=O)C3=O)c1nnc(C)n1-2 (stereo partly specified),Population Apoptotic (%),[1],93%
same,Population Fragmented Nuclei (%),[1],43%
same,Population Healthy Nuclei (%),[1],49%
same,Population Hoechst High Intensity Objects (%),[1],11%
same,Population Membrane Permeable-Phenotype (%),[1],9%
same,Population Mitochondria Different-Phenotype (%),[1],4%
same,Population Mitotic Cells (%),[1],6%
same,Population Normal (%),[1],88%
same,Population Pyknosed Nuclei (%),[1],6%
same,Population Tubulin-Different-Phenotype (%),[1],5%
same,Total Cell Count,[1],269
same,Population Apoptotic (%),[2],87%
same,Population Fragmented Nuclei (%),[2],13%
same,Population Healthy Nuclei (%),[2],80%
same,Population Hoechst High Intensity Objects (%),[2],0%
same,Population Membrane Permeable-Phenotype (%),[2],5%
same,Population Mitochondria Different-Phenotype (%),[2],1%
same,Population Mitotic Cells (%),[2],12%
same,Population Normal (%),[2],99%
same,Population Pyknosed Nuclei (%),[2],5%
same,Population Tubulin-Different-Phenotype (%),[2],3%
same,Total Cell Count,[2],136
same,Population Apoptotic (%),[3],86%
same,Population Fragmented Nuclei (%),[3],31%
same,Population Healthy Nuclei (%),[3],55%
same,Population Hoechst High Intensity Objects (%),[3],5%
same,Population Membrane Permeable-Phenotype (%),[3],2%
same,Population Mitochondria Different-Phenotype (%),[3],4%
same,Population Mitotic Cells (%),[3],13%
same,Population Normal (%),[3],94%
same,Population Pyknosed Nuclei (%),[3],13%
same,Population Tubulin-Different-Phenotype (%),[3],0%
same,Total Cell Count,[3],233
same,Population Apoptotic (%),[4],100%
same,Population Fragmented Nuclei (%),[4],19%
same,Population Healthy Nuclei (%),[4],75%
same,Population Hoechst High Intensity Objects (%),[4],0%
same,Population Membrane Permeable-Phenotype (%),[4],17%
same,Population Mitochondria Different-Phenotype (%),[4],12%
same,Population Mitotic Cells (%),[4],0%
same,Population Normal (%),[4],99%
same,Population Pyknosed Nuclei (%),[4],4%
same,Population Tubulin-Different-Phenotype (%),[4],12%
same,Total Cell Count,[4],117
same,Population Apoptotic (%),[5],100%
same,Population Fragmented Nuclei (%),[5],42%
same,Population Healthy Nuclei (%),[5],51%
same,Population Hoechst High Intensity Objects (%),[5],11%
same,Population Membrane Permeable-Phenotype (%),[5],8%
same,Population Mitochondria Different-Phenotype (%),[5],3%
same,Population Mitotic Cells (%),[5],0%
same,Population Normal (%),[5],88%
same,Population Pyknosed Nuclei (%),[5],6%
same,Population Tubulin-Different-Phenotype (%),[5],5%
same,Total Cell Count,[5],297
same,Population Apoptotic (%),[6],92%
same,Population Fragmented Nuclei (%),[6],12%
same,Population Healthy Nuclei (%),[6],80%
same,Population Hoechst High Intensity Objects (%),[6],2%
same,Population Membrane Permeable-Phenotype (%),[6],5%
same,Population Mitochondria Different-Phenotype (%),[6],2%
same,Population Mitotic Cells (%),[6],7%
same,Population Normal (%),[6],97%
same,Population Pyknosed Nuclei (%),[6],7%
same,Population Tubulin-Different-Phenotype (%),[6],4%
same,Total Cell Count,[6],174
same,Population Apoptotic (%),[7],100%
same,Population Fragmented Nuclei (%),[7],34%
same,Population Healthy Nuclei (%),[7],53%
same,Population Hoechst High Intensity Objects (%),[7],8%
same,Population Membrane Permeable-Phenotype (%),[7],4%
same,Population Mitochondria Different-Phenotype (%),[7],5%
same,Population Mitotic Cells (%),[7],0%
same,Population Normal (%),[7],91%
same,Population Pyknosed Nuclei (%),[7],12%
same,Population Tubulin-Different-Phenotype (%),[7],2%
same,Total Cell Count,[7],245
same,Population Fragmented Nuclei (%),[8],27%
same,Population Healthy Nuclei (%),[8],65%
same,Population Hoechst High Intensity Objects (%),[8],0%
same,Population Membrane Permeable-Phenotype (%),[8],21%
same,Population Mitochondria Different-Phenotype (%),[8],9%
same,Population Normal (%),[8],99%
same,Population Pyknosed Nuclei (%),[8],7%
same,Population Tubulin-Different-Phenotype (%),[8],14%
same,Total Cell Count,[8],130
same,Population Apoptotic (%),[9],91%
same,Population Fragmented Nuclei (%),[9],35%
same,Population Healthy Nuclei (%),[9],53%
same,Population Hoechst High Intensity Objects (%),[9],10%
same,Population Membrane Permeable-Phenotype (%),[9],6%
same,Population Mitochondria Different-Phenotype (%),[9],1%
same,Population Mitotic Cells (%),[9],8%
same,Population Normal (%),[9],89%
same,Population Pyknosed Nuclei (%),[9],10%
same,Population Tubulin-Different-Phenotype (%),[9],2%
same,Total Cell Count,[9],353
same,Population Apoptotic (%),[10],90%
same,Population Fragmented Nuclei (%),[10],12%
same,Population Healthy Nuclei (%),[10],79%
same,Population Hoechst High Intensity Objects (%),[10],1%
same,Population Membrane Permeable-Phenotype (%),[10],4%
same,Population Mitotic Cells (%),[10],9%
same,Population Normal (%),[10],98%
same,Population Pyknosed Nuclei (%),[10],7%
same,Population Tubulin-Different-Phenotype (%),[10],1%
same,Total Cell Count,[10],270
same,Population Apoptotic (%),[11],100%
same,Population Fragmented Nuclei (%),[11],36%
same,Population Healthy Nuclei (%),[11],51%
same,Population Hoechst High Intensity Objects (%),[11],7%
same,Population Membrane Permeable-Phenotype (%),[11],9%
same,Population Mitochondria Different-Phenotype (%),[11],4%
same,Population Mitotic Cells (%),[11],0%
same,Population Normal (%),[11],92%
same,Population Pyknosed Nuclei (%),[11],12%
same,Population Tubulin-Different-Phenotype (%),[11],4%
same,Total Cell Count,[11],289
same,Population Fragmented Nuclei (%),[12],25%
same,Population Healthy Nuclei (%),[12],70%
same,Population Hoechst High Intensity Objects (%),[12],2%
same,Population Membrane Permeable-Phenotype (%),[12],10%
same,Population Normal (%),[12],97%
same,Population Pyknosed Nuclei (%),[12],4%
same,Population Tubulin-Different-Phenotype (%),[12],7%
same,Total Cell Count,[12],179
